From ChEMBL document CHEMBL1140506, “Molecular design of histone deacetylase inhibitors by aromatic ring shifting in chlamydocin framework” (Bioorg Med Chem, 2007) come the findings set out here.

Non-standard residues stand in square brackets, D forms with d. Residues, ends and D or L forms follow the SMILES beside them. Ahp(7-SS(2-pyridyl)) = N[C@@H](CCCCCSSc1ccccn1)C(=O)O; Aib = CC(C)(N)C(=O)O

A short description of experiment [1]: Induction of wild-type p21 promoter activation in mink Mv1Lu cells after 18 hrs by luciferase assay relative to basal level. It counts as functional, Neovison vison. In a few lines: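 Stable Mv1Lu clone (MFLL-9) carrying p21 promoter (2.4 kb genomic fragment)–luciferase reporter, G418-selected. Cells (1 × 10^5) plated 6 h, then exposed 18 h to various drug concentrations. Luciferase activity of lysates measured by luminometer, normalized to lysate protein; concentration giving 10-fold induction over basal level reported as EC1000.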

For another experiment, the species on record is Homo sapiens. In words: Selectivity for human HDAC4 over human HDAC1. In a few lines:
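Selectivity calculated from IC50 values against FLAG-tagged human HDAC4 and HDAC1, each transiently expressed in 293T cells, anti-FLAG immunopurified and FLAG-peptide eluted. Ac-KGLGK(Ac)-MCA substrate, pH 8.0 Tris buffer with 0.1 mM DTT, 37 °C 30 min. Trypsin development, then AMC fluorescence read.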

The target of experiment [2] is T1, Protein deacetylase HDAC6 (Mus musculus, UniProt Q9Z2V5).
T1 sequence (Q9Z2V5 whole entry): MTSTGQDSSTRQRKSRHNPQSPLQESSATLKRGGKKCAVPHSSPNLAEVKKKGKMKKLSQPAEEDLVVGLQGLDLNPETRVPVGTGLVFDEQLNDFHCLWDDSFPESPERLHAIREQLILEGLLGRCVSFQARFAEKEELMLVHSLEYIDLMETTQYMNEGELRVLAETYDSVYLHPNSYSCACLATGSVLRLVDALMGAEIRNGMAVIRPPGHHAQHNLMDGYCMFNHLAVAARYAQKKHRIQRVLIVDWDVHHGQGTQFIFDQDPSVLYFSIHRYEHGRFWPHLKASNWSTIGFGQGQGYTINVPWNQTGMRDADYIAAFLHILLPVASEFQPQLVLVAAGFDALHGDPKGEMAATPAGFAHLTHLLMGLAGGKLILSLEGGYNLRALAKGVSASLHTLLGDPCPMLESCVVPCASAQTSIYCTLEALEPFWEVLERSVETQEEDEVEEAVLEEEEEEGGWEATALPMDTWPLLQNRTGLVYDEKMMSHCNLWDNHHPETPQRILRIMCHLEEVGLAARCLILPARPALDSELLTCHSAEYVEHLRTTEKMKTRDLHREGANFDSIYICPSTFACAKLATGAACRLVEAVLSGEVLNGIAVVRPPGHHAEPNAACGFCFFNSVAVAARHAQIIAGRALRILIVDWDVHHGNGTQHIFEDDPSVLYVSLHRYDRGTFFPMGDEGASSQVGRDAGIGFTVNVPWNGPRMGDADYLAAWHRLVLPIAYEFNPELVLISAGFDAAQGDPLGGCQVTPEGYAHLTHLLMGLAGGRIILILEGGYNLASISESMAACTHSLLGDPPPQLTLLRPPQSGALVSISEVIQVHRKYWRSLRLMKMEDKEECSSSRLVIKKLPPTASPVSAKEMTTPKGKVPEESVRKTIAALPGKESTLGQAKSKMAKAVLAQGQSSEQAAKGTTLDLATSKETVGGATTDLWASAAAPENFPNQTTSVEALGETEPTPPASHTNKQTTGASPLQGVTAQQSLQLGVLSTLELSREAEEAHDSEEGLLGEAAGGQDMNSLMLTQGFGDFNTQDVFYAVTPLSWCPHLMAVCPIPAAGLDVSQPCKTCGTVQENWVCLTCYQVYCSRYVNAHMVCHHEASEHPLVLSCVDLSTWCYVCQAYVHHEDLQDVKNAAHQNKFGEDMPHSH
Briefly: Inhibition of mouse HDAC6 expressed in 293T cells. The experiment is classed as cell-based.

The target in a further experiment is Histone deacetylase 1 (Homo sapiens, UniProt Q13547). Briefly: Inhibition of human HDAC1 expressed in 293T cells. The experiment is classed as cell-based.
The next experiment concerns the target Histone deacetylase 4 (Homo sapiens, UniProt P56524). Briefly: Inhibition of human HDAC4 expressed in 293T cells. The experiment is classed as cell-based.

Sequence of Histone deacetylase 1 (Q13547 whole entry): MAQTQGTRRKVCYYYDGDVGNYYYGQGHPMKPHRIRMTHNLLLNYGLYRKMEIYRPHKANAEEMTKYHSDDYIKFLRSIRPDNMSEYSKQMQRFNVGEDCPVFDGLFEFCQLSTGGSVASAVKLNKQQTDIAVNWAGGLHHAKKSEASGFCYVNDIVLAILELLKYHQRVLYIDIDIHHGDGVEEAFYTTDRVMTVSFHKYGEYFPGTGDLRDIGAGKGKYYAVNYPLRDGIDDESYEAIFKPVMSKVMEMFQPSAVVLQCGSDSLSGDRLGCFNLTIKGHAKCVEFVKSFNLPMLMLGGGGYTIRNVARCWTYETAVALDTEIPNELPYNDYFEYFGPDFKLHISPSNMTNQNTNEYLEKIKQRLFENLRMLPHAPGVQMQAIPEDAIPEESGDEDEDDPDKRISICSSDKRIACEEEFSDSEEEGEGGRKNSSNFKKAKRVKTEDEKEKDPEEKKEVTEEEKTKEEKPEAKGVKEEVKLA
Sequence of Histone deacetylase 4 (P56524 whole entry): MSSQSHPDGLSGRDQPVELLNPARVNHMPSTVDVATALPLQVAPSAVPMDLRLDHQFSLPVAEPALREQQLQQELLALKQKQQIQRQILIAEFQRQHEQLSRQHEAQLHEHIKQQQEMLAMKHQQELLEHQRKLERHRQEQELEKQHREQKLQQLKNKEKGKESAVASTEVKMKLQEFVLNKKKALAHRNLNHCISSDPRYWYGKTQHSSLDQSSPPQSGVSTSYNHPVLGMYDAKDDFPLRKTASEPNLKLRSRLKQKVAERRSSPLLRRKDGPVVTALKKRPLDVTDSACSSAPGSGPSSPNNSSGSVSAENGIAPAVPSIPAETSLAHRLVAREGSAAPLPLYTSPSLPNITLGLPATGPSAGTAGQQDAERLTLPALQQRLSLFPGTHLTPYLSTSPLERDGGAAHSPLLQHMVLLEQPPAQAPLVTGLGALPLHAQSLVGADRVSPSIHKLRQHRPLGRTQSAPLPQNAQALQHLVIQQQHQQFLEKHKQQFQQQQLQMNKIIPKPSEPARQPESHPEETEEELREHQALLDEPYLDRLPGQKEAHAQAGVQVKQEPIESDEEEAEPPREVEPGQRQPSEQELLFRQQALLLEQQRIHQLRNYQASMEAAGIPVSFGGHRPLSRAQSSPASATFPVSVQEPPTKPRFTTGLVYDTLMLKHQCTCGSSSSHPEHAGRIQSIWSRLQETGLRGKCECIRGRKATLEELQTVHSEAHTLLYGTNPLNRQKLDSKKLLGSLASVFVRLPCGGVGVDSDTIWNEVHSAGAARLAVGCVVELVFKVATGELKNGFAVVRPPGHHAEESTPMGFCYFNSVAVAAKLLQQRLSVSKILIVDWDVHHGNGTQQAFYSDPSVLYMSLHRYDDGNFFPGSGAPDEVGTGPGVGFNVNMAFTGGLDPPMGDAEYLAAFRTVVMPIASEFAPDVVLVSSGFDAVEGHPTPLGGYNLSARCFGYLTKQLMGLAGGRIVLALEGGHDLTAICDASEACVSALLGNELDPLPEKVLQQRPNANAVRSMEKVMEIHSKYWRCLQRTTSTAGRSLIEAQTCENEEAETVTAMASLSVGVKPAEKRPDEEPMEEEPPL

By IC50 is commonly meant the concentration needed to halve the response being measured. Read a high IC50 as weaker potency in that assay. As to `C[C@@H]1NC(=O)C2(Cc3ccccc3C2)NC(=O)[C@H](CCCCCSSc2ccccn2)NC(=O)[C@H]2CCCN2C1=O`, the EC1000 in experiment [1] amounted to 140 nM. Further, the Ratio IC50 in the experiment listed under Homo sapiens worked out at 1.2. Also, the IC50 in experiment [2] was 8.8 nM; at Histone deacetylase 1, 2 nM; on Histone deacetylase 4, 1.6 nM.

`C[C@@H]1NC(=O)[C@]2(CCc3ccccc32)NC(=O)[C@H](CCCCCSSc2ccccn2)NC(=O)[C@H]2CCCN2C1=O` displayed an EC1000 in experiment [1] of 2000 nM. Moreover, the Ratio IC50 in the experiment listed under Homo sapiens came out at 1.4. In addition, the IC50 in experiment [2] is 33 nM; at Histone deacetylase 1, 36 nM; at Histone deacetylase 4 it was 25 nM.

In experiment [1], `CC1(C)NC(=O)[C@H](CCCCCSSc2ccccn2)NC(=O)[C@H]2CCCN2C(=O)[C@H](c2ccccc2)NC1=O` gave an EC1000 of 7400 nM. For the same compound, the Ratio IC50 in the experiment listed under Homo sapiens was found to be 1.5. Further, the IC50 in experiment [2] amounted to 86 nM; against Histone deacetylase 1, 88 nM; at Histone deacetylase 4, 56 nM.

In experiment [1], `CC1(C)NC(=O)[C@H](CCCCCSSc2ccccn2)NC(=O)[C@H]2CCCN2C(=O)[C@H](CO)NC1=O` registered an EC1000 of 580 nM. For the same compound, the Ratio IC50 in the experiment filed under Homo sapiens amounted to 1.6. In addition, the IC50 is 26 nM in experiment [2], 6.4 nM at Histone deacetylase 1 and 4 nM against Histone deacetylase 4.

On to `C[C@@H]1NC(=O)C(C)(C)NC(=O)[C@H](CCCCCSSc2ccccn2)NC(=O)[C@H]2Cc3ccccc3CN2C1=O` [listing 1 of 2 here], for which the IC50 in experiment [2] worked out at 29 nM; on Histone deacetylase 1 it was 4.7 nM; at Histone deacetylase 4, 4.2 nM.

Regarding `CC1(C)NC(=O)[C@H](CCCCCSSc2ccccn2)NC(=O)[C@H]2CCCN2C(=O)[C@H](COCc2ccccc2)NC1=O`, the EC1000 in experiment [1] is 72 nM. In addition, the Ratio IC50 in the experiment listed under Homo sapiens is 2. For the same compound, the figures for the IC50 (in experiment [2]; at Histone deacetylase 1; on Histone deacetylase 4) were 24 nM, 3.2 nM and 1.6 nM, respectively.

For the compound `CC1(C)NC(=O)[C@H](CCCCCSSc2ccccn2)NC(=O)[C@H]2CCCN2C(=O)[C@H](Cc2ccccc2)NC1=O` (cyclo([Aib]F[dP][Ahp(7-SS(2-pyridyl))])), in experiment [1], the EC1000 was 45 nM. The Ratio IC50 in the experiment filed under Homo sapiens came to 2.1. Moreover, the IC50 was 40 nM in experiment [2], 3.9 nM at Histone deacetylase 1 and 1.8 nM at Histone deacetylase 4.

`C[C@@H]1NC(=O)[C@@](C)(Cc2ccccc2)NC(=O)[C@H](CCCCCSSc2ccccn2)NC(=O)[C@H]2CCCN2C1=O` came in with an EC1000 in experiment [1] of 25600 nM. The Ratio IC50 in the experiment listed under Homo sapiens turned out to be 2.4. The IC50 was found to be 71 nM in experiment [2], 170 nM at Histone deacetylase 1 and 70 nM at Histone deacetylase 4.

In turn, `C[C@@H]1NC(=O)[C@@]2(CCc3ccccc32)NC(=O)[C@H](CCCCCSSc2ccccn2)NC(=O)[C@H]2CCCN2C1=O` came in with an EC1000 in experiment [1] of 55 nM. Further, the Ratio IC50 in the experiment listed under Homo sapiens amounted to 1.1. Besides, the IC50 was found to be 12 nM in experiment [2], 2.7 nM on Histone deacetylase 1 and 2.4 nM at Histone deacetylase 4.

As for `C[C@H]1CN2Cc3ccccc3C[C@@H]2C(=O)N[C@@H](CCCCCSSc2ccccn2)C(=O)NC(C)(C)C(=O)N1`, the Ratio IC50 in the experiment filed under Homo sapiens was 1.1.

In turn, `CC1(C)NC(=O)[C@H](CCCCCSSc2ccccn2)NC(=O)[C@H]2CCCN2C(=O)[C@H](CCCc2ccccc2)NC1=O` yielded an EC1000 in experiment [1] of 110 nM. In addition, in the experiment listed under Homo sapiens, the Ratio IC50 was found to be 1.9. The IC50 is 43 nM in experiment [2], 5.3 nM against Histone deacetylase 1 and 2.7 nM against Histone deacetylase 4.

Compound `CC1(C)NC(=O)[C@H](CCCCCSSc2ccccn2)NC(=O)[C@H]2CCCN2C(=O)[C@H](CCc2ccccc2)NC1=O` came in with an EC1000 in experiment [1] of 320 nM. Further, the Ratio IC50 in the experiment listed under Homo sapiens was 1.9. Besides, the IC50 was 36 nM in experiment [2], 6.2 nM at Histone deacetylase 1 and 3.2 nM on Histone deacetylase 4.

Take `C[C@@H]1NC(=O)C(C)(C)NC(=O)[C@H](CCCCCSSc2ccccn2)NC(=O)[C@H]2Cc3ccccc3CN2C1=O` [listing 2 of 2 here]: in experiment [1], the EC1000 was 200 nM.

For the compound `C[C@@H]1NC(=O)[C@](C)(Cc2ccccc2)NC(=O)[C@H](CCCCCSSc2ccccn2)NC(=O)[C@H]2CCCN2C1=O`, in experiment [1], the EC1000 was determined as 550 nM. Moreover, the Ratio IC50 in the experiment listed under Homo sapiens stood at 1.6. Further, the IC50 in experiment [2] turned out to be 56 nM; against Histone deacetylase 1 it was 3.7 nM; at Histone deacetylase 4, 2.2 nM.

With `C[C@@H]1NC(=O)C(C)(C)NC(=O)[C@H](CCCCCSSc2ccccn2)NC(=O)[C@H]2CCCN2C1=O`, the EC1000 in experiment [1] turned out to be 750 nM. Besides, the Ratio IC50 in the experiment filed under Homo sapiens came out at 1.8. The IC50 is 43 nM in experiment [2], 9.4 nM on Histone deacetylase 1 and 5.2 nM at Histone deacetylase 4.
